Data: ChEMBL document CHEMBL4425095, “Novel Cephalosporins Selectively Active on Nonreplicating Mycobacterium tuberculosis” (J Med Chem, 2016)
Values after ≈ are worked out from the molar mass of the structure shown.

What was measured:
Assay type in all cases: functional
[1] = tested on: Mycobacterium tuberculosis; test: Antimycobacterial activity against replicating Mycobacterium tuberculosis mc2 6220 harboring panCD/lysA deletion mutant by two-fold serial dilution method
Summary of the method: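 M. tuberculosis mc26220 in replicating medium supplemented with glycerol (final 0.5%), OADC, casamino acids 0.05%, lysine 240 μg/mL and pantothenate 24 μg/mL. Exposed to 2-fold serially diluted compound from DMSO. OD580 read after 7 days at 20% O2, 5% CO2. Reported as MIC90.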

[2] = tested on: Mycobacterium tuberculosis; test: Antimycobacterial activity against non-replicating Mycobacterium tuberculosis mc2 6220 harboring panCD/lysA deletion mutant incubated for 7 days measured at OD580 = 0.1 by two-fold serial dilution method
Summary of the method: (§1)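 M. tuberculosis mc26220 washed twice in PBS-tyloxapol and resuspended in Sauton's-based nonreplicating medium (pH 5.0, butyrate 0.05%, BSA, tyloxapol, lysine, pantothenate, 0.5 mM NaNO2). Incubated at 1% O2, 5% CO2 with 2-fold serially diluted compound from DMSO. After 3 days, diluted 5-fold in fresh replicating medium for outgrowth at 20% O2. Reported as MIC90.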

[3] = tested on: Mycobacterium tuberculosis; test: Antimycobacterial activity against non-replicating Mycobacterium tuberculosis mc2 6220 harboring panCD/lysA deletion mutant incubated for 7 days measured at OD580 = 0.01 by two-fold serial dilution method; summary of the method: as §1
[4] = tested on: Mycobacterium tuberculosis; test: Antimycobacterial activity against non-replicating Mycobacterium tuberculosis mc2 6220 harboring panCD/lysA deletion mutant incubated for 3 days measured at OD580 = 0.1 by two-fold serial dilution method; summary of the method: as §1
[5] = tested on: Mycobacterium tuberculosis; test: Antimycobacterial activity against replicating Mycobacterium tuberculosis mc2 6220 harboring panCD/lysA deletion mutant incubated for 3 days measured at OD580 = 0.01 by two-fold serial dilution method
[6] = tested on: Mycobacterium tuberculosis; test: Antimycobacterial activity against non-replicating Mycobacterium tuberculosis mc2 6220 harboring panCD/lysA deletion mutant incubated for 3 days measured at OD580 = 0.01 by two-fold serial dilution method; summary of the method: as §1
[7] = tested on: Mycobacterium tuberculosis; test: Antimycobacterial activity against non-replicating Mycobacterium tuberculosis mc2 6220 harboring panCD/lysA deletion mutant incubated for 6 days measured at OD580 = 0.1 by two-fold serial dilution method; summary of the method: as §1

SMILES	MIC90 [1]	MIC90 [2]	MIC90 [3]	MIC90 [4]	MIC90 [5]	MIC90 [6]	MIC90 [7]
C#CCOC(=O)C1=C(C)CS[C@@H]2[C@H](NC(=O)COc3ccc(Cl)cc3)C(=O)N12	>100 µg/mL	3.95 µg/mL (≈ 9.39 µM)	1.53 µg/mL (≈ 3.64 µM)	–	–	–	–
CCCCOC(=O)C1=C(C)CS[C@@H]2[C@H](NC(=O)CCc3ccc(OC)cc3)C(=O)N12	>100 µg/mL	0.26 µg/mL (≈ 0.601 µM)	0.24 µg/mL (≈ 0.555 µM)	–	–	–	–
CCCCOC(=O)C1=C(C)CS[C@@H]2[C@H](NC(=O)COc3ccc(OC)cc3)C(=O)N12	>100 µg/mL	1.12 µg/mL (≈ 2.58 µM)	0.71 µg/mL (≈ 1.63 µM)	–	–	–	–
COC(=O)C1=C(C)CS[C@@H]2[C@H](NC(=O)CCc3ccccc3)C(=O)N12	>100 µg/mL	1.27 µg/mL (≈ 3.52 µM)	10.4 µg/mL (≈ 28.9 µM)	–	–	–	–
CCCOC(=O)C1C(C)=CS[C@@H]2[C@H](NC(=O)CCc3ccc(OC)cc3)C(=O)N12 (stereo partly specified)	49.5 µg/mL (≈ 118 µM)	<0.23 µg/mL	0.21 µg/mL (≈ 0.502 µM)	–	–	–	–
CC1=CS[C@@H]2[C@H](NC(=O)COc3ccccc3)C(=O)N2[C@H]1COS(=O)(=O)c1ccc(Br)cc1	>83.24 µg/mL	>55.34 µg/mL	>55.34 µg/mL	–	–	–	–
CCCOC(=O)C1=C(C)CS[C@@H]2[C@H](NC(=O)CCc3ccc(OC)cc3)C(=O)N12	>100 µg/mL	<0.2 µg/mL	<0.2 µg/mL	–	–	–	–
CC1=C(c2nc(C)no2)N2C(=O)[C@@H](NC(=O)OC(C)(C)C)[C@H]2SC1	>100 µg/mL	9.16 µg/mL (≈ 26 µM)	5.3 µg/mL (≈ 15 µM)	–	–	–	–
CCCc1noc(C2=C(C)CS[C@@H]3[C@H](NC(=O)COc4ccc(C)cc4)C(=O)N23)n1	>100 µg/mL	–	–	14.31 µg/mL (≈ 33.4 µM)	–	–	–
CC1=C(c2nc(C)no2)N2C(=O)[C@@H](NC(=O)COc3ccc(C(F)(F)F)cc3)[C@H]2SC1	>100 µg/mL	–	–	5.26 µg/mL (≈ 11.6 µM)	–	–	–
CC1=C(c2nc(C)no2)N2C(=O)[C@@H](NC(=O)COc3ccc(C)cc3)[C@H]2SC1	>100 µg/mL	–	–	7.42 µg/mL (≈ 18.5 µM)	–	–	–
CC1=C(C(=O)O)N2C(=O)[C@@H](NC(=O)[C@H](N)c3ccccc3)[C@H]2SC1 [CEPHALEXIN ANHYDROUS]	33.99 µg/mL (≈ 97.8 µM)	100 µg/mL (≈ 288 µM)	–	61.35 µg/mL (≈ 177 µM)	33.99 µg/mL (≈ 97.8 µM)	97.93 µg/mL (≈ 282 µM)	70.42 µg/mL (≈ 203 µM)
CCCc1noc(C2=C(C)CS[C@@H]3[C@H](NC(=O)CCc4ccccc4Cl)C(=O)N23)n1	>100 µg/mL	1.27 µg/mL (≈ 2.84 µM)	0.52 µg/mL (≈ 1.16 µM)	–	–	–	–
CC(=O)OCC1=C(C(=O)O)N2C(=O)[C@@H](NC(=O)Cc3cccs3)[C@H]2SC1 [CEPHALOTHIN]	>100 µg/mL	>100 µg/mL	95.53 µg/mL (≈ 241 µM)	–	–	–	–
CC1=C(C(N)=O)N2C(=O)[C@@H](NC(=O)COc3ccccc3)[C@H]2SC1	>100 µg/mL	>100 µg/mL	59.68 µg/mL (≈ 172 µM)	–	–	–	–
CCCCOC(=O)C1=C(C)CS[C@@H]2[C@H](NC(=O)CCc3ccccc3)C(=O)N12	>100 µg/mL	<0.24 µg/mL	0.21 µg/mL (≈ 0.522 µM)	–	–	–	–
CCCOC(=O)C1=C(C)CS[C@@H]2[C@H](NC(=O)COc3ccc(Cl)cc3)C(=O)N12	>100 µg/mL	1.34 µg/mL (≈ 3.15 µM)	0.66 µg/mL (≈ 1.55 µM)	–	–	–	–
CC1=C(C(=O)O)N2C(=O)[C@@H](NC(=O)c3ccc(Cl)cc3)[C@H]2SC1	>100 µg/mL	>35.28 µg/mL	>35.28 µg/mL	–	–	–	–
COC[C@H]1C(C)=CS[C@@H]2[C@H](NC(=O)COc3ccccc3)C(=O)N21	>87.82 µg/mL	>34.84 µg/mL	>34.84 µg/mL	–	–	–	–
CC1=C(C(=O)O)N2C(=O)[C@@H](NC(=O)Cc3ccc(Cl)cc3)[C@H]2SC1	81.38 µg/mL (≈ 222 µM)	>36.68 µg/mL	>36.68 µg/mL	–	–	–	–
CC1=C(C(=O)O)N2C(=O)[C@@H](NC(=O)COc3ccccc3)[C@H]2SC1	>100 µg/mL	>34.84 µg/mL	>34.84 µg/mL	–	–	–	–
CCCOC(=O)C1=C(C)CS[C@@H]2[C@H](NC(=O)CCc3ccccc3)C(=O)N12	53.64 µg/mL (≈ 138 µM)	1.24 µg/mL (≈ 3.19 µM)	0.6 µg/mL (≈ 1.54 µM)	–	–	–	–
